In ChEMBL document CHEMBL4028909, “Discovery of an Orally Bioavailable Benzofuran Analogue That Serves as a β-Amyloid Aggregation Inhibitor for the Potential Treatment of Alzheimer's Disease” (J Med Chem, 2018):

Experiments:
[1] = Oral bioavailability in rat; type: ADME, organism-based; settings: in vivo
[2] = Terminal half life in mouse at 3 mg/kg, po; type: ADME, organism-based; settings: in vivo, read-out: beta t1/2 (converted)
How it was run: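 Mouse pharmacokinetics: single i.v. dose of 3 mg/kg, or oral doses of 3, 10 and 30 mg/kg. Plasma concentration–time curves gave T1/2 (terminal, hr), Tmax (hr), Cmax, AUC and bioavailability (%).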

[3] = Half life in po ICR mouse; type: ADME, organism-based; settings: in vivo
[4] = Half life in po dosed rat; type: ADME, organism-based; settings: in vivo
[5] = Half life in po dosed monkey; type: ADME, organism-based, Macaca mulatta; settings: rhesus monkey, in vivo
[6] = Ratio of AUC in ICR mouse brain to AUC in ICR mouse plasma at 10 mg/kg, po measured at 1 hr; type: ADME, organism-based; settings: read-out: Ratio AUC
How it was run: (§1)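 ICR mice (n=3) given a single oral dose of 10 mg/kg. Brain and plasma were sampled over nine hours, at 0.333, 1, 3, 6 and 9 h. Kp was calculated as AUC_brain/AUC_plasma.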

HT-22 = test: Cytotoxicity against mouse HT22 cells assessed as effect on cell viability at 1.25 to 10 uM after 18 hrs by MTT assay; type: cell-based; settings: ht-22, 18 h
How it was run: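 Mouse HT22 cells were treated with compound alone at the stated concentrations, without Aβ aggregates. Viability was read by MTT.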

[7] = Cmax in mouse at 30 mg/kg, po; type: ADME, organism-based; parameters: dose 30 mg/kg, route oral; settings: in vivo
How it was run: (§2)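 Mice received a single dose of 3 mg/kg i.v. or 3, 10 or 30 mg/kg orally. Plasma concentration-time profiles were analysed for AUC from zero to infinity and to the last measured time (hr*ng/mL), Cmax (ng/mL, C0 after i.v.), Tmax and terminal half-life (hr), and oral bioavailability (%).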

[8] = Half-life in po dosed ICR mouse; settings: in vivo
[9] = AUC (infinity) in mouse at 30 mg/kg, po; type: ADME, organism-based; parameters: dose 30 mg/kg, time infinity, route oral; settings: in vivo; how it was run: as §2
Mus musculus [10] = test: Reversal of cognitive deficit in amyloid beta (1 to 42)-treated Alzheimer's disease ICR mouse model assessed as increase in spatial memory function by measuring spontaneous alternation at 1 mg/kg, po administered for 3 consecutive days by Y maze test relative to control; type: functional
How it was run: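 Acute AD model: preformed Aβ aggregates injected directly into the brains of normal mice to induce acute neurotoxicity. Compound given orally for three consecutive days, then the Y-maze was run. Read-out is percentage of spontaneous alternation, compared against normal and vehicle-treated mice.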

[11] = AUClast in mouse at 10 mg/kg, po; type: ADME, organism-based; parameters: dose 10 mg/kg, route oral, time 0 - last; settings: in vivo; how it was run: as §2
[12] = Cmax in mouse at 10 mg/kg, po; type: ADME, organism-based; parameters: dose 10 mg/kg, route oral; settings: in vivo; how it was run: as §2
Rattus norvegicus = test: Volume of distribution at steady state in po dosed rat; type: ADME, organism-based; settings: in vivo
Mus musculus [13] = test: Volume of distribution at steady state in po ICR mouse; type: ADME, organism-based; settings: in vivo
[14] = Half-life in po dosed monkey; settings: rhesus monkey, in vivo
Cytochrome P450 2C8 = target: T1, Cytochrome P450 2C8 (Homo sapiens, UniProt P10632); test: Inhibition of CYP2C8 in human liver microsomes preincubated for 5 mins followed by addition of NADPH generating system measured after 20 mins by LC-MS/MS analysis; type: ADME
T1 sequence (P10632 whole entry): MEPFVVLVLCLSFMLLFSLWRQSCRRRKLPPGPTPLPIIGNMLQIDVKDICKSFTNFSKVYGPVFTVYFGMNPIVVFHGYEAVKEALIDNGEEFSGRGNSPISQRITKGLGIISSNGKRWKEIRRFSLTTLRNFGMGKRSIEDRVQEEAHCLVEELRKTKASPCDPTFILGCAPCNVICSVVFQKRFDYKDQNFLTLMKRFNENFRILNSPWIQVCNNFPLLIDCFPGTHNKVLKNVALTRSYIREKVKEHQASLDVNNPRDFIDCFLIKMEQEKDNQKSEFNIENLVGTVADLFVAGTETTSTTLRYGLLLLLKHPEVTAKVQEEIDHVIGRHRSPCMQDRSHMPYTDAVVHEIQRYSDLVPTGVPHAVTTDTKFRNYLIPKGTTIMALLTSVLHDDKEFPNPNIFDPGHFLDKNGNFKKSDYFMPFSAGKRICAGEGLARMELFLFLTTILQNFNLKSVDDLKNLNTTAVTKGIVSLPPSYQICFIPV
How it was run: (§3)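 Inhibition of each CYP isozyme (1A2, 2A6, 2C8, 2C9, 2C19, 2D6, 3A4) was measured in human liver microsomes. IC50 values were reported in μM.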

[15] = AUC (infinity) in mouse at 10 mg/kg, po; type: ADME, organism-based; parameters: dose 10 mg/kg, time infinity, route oral; settings: in vivo; how it was run: as §2
[16] = Initial concentration in mouse at 3 mg/kg, iv; type: ADME, organism-based; settings: in vivo; how it was run: as §2
Mus musculus [17] = test: AUC (infinity) in mouse at 3 mg/kg, iv; type: ADME, organism-based; parameters: dose 3 mg/kg, route intravenous, time infinity; settings: in vivo; how it was run: as §2
[18] = Ratio of AUC in ICR mouse brain to AUC in ICR mouse plasma at 10 mg/kg, po measured at 3 hrs; type: ADME, organism-based; settings: read-out: Ratio AUC; how it was run: as §1
Cytochrome P450 2D6 = Cytochrome P450 2D6 (Homo sapiens, UniProt P10635); test: Inhibition of CYP2D6 in human liver microsomes preincubated for 5 mins followed by addition of NADPH generating system measured after 20 mins by LC-MS/MS analysis; type: ADME; how it was run: as §3
Cytochrome P450 2A6 = target: T2, Cytochrome P450 2A6 (Homo sapiens, UniProt P11509); test: Inhibition of CYP2A6 in human liver microsomes preincubated for 5 mins followed by addition of NADPH generating system measured after 20 mins by LC-MS/MS analysis; type: ADME; how it was run: as §3
T2 sequence (P11509 whole entry): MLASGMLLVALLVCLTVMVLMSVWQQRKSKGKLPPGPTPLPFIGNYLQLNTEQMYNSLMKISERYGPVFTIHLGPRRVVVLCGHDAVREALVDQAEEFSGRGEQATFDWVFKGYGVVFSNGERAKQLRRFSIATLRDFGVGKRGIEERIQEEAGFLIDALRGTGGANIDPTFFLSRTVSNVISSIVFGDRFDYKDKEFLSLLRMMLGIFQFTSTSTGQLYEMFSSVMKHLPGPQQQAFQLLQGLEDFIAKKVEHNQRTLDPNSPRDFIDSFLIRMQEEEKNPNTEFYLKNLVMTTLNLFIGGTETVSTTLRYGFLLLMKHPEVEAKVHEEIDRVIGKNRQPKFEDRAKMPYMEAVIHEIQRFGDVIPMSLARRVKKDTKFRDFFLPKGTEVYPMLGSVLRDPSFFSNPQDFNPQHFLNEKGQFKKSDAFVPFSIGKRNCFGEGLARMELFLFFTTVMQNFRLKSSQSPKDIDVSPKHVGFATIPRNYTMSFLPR

[19] = Oral bioavailability in ICR mouse; type: ADME, organism-based; settings: in vivo
Mus musculus [20] = test: Reversal of cognitive deficit in amyloid beta (1 to 42)-treated Alzheimer's disease ICR mouse model assessed as step-through latency time at 10 mg/kg, po administered for 3 consecutive days by passive avoidance test; type: functional
How it was run: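 Acute AD model: preformed Aβ aggregates injected into the brains of normal mice. Compound given orally for three consecutive days, then step-through passive avoidance was tested by a standard protocol. Read-out is step-through latency (sec), compared against control and vehicle groups.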

Chain of Cytochrome P450 2D6 (P10635 whole entry): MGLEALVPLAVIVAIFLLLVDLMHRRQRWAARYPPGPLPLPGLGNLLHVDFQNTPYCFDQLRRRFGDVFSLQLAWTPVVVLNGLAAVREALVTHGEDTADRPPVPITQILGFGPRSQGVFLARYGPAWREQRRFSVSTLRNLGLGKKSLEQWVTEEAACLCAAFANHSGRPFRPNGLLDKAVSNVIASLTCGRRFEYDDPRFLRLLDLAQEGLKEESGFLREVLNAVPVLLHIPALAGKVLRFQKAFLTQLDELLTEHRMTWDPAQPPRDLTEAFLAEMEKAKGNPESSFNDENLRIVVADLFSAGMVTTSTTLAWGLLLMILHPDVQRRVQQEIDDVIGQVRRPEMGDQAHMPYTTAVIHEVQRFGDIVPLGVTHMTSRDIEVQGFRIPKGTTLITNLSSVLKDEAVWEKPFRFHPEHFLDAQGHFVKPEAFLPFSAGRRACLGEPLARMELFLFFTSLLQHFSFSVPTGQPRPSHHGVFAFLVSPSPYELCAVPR

bioavailability [1]: 51%
half-life [2]: 2 h
half-life [3]: 5.87 h
half-life [4]: 3.8 h
half-life [5]: 12.9 h
Kp at 1 h [6]: 1.5
Cmax [7]: 1700 ng/mL
t1/2 [8]: 5.87 h
AUC(0-inf) [9]: 10500 ng·h/mL
AUC(0-t) [11]: 2240 ng·h/mL
Cmax [12]: 660 ng/mL
Vdss (Rattus norvegicus): 10 L/kg
Vdss (Mus musculus [13]): 2.5 L/kg
t1/2 [14]: 12.9 h
IC50 (Cytochrome P450 2C8): 31.4 µM
AUC(0-inf) [15]: 2290 ng·h/mL
C0 [16]: 4870 ng/mL
AUC (Mus musculus [17]): 1325.1 ng·h/mL
Kp at 3 h [18]: 1.2
IC50 (Cytochrome P450 2D6): > 50 µM
IC50 (Cytochrome P450 2A6): > 50 µM
bioavailability [19]: 83.3%
Structure (SMILES): COCCCc1ccc2oc(-c3ccc(OC)c(OC)c3)cc2c1
Activity (HT-22): Non-Toxic
Activity (Mus musculus [10]): 71.22%
Time (Mus musculus [20]): 201.2 s
